Laboratory results from ChEMBL document CHEMBL4627381, “Licochalcone A Selectively Resensitizes ABCG2-Overexpressing Multidrug-Resistant Cancer Cells to Chemotherapeutic Drugs” (J Nat Prod, 2020).
Active and inactive are the calls of the source. The calls are words filed in the database; no cut-off is given here.

Columns and labels:
[1] = target: Multidrug resistance-associated protein 1 (Homo sapiens, UniProt P33527); assay: Reversal of human ABCC1-mediated multidrug resistance in HEK293/MRP1 cells assessed as fold-change in etoposide IC50 at 1 uM after 72 hrs by CCK8 relative to etoposide IC50; assay type: cell-based
Summary of the method: (§1)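 Cells were seeded at 5000/well for 24 h, then given colchicine, etoposide, mitoxantrone or topotecan ± non-toxic modulator (0.5–3.0 μM) for 72 h, with DMSO up to 0.5%. IC50 came from fitted curves (mean ± SD, three experiments). Fold-reversal = IC50 without modulator ÷ IC50 with modulator.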

[2] = target: T1, Broad substrate specificity ATP-binding cassette transporter ABCG2 (Homo sapiens, UniProt Q9UNQ0); assay: Reversal of ABCG2 (unknown origin)-mediated multidrug resistance in human S1-M1-80 cells assessed as fold-change in topotecan IC50 at 3 uM after 72 hrs by MTT assay relative to topotecan IC50; assay type: cell-based; conditions: s1-m1-80, 72 h
T1 sequence (Q9UNQ0 whole entry): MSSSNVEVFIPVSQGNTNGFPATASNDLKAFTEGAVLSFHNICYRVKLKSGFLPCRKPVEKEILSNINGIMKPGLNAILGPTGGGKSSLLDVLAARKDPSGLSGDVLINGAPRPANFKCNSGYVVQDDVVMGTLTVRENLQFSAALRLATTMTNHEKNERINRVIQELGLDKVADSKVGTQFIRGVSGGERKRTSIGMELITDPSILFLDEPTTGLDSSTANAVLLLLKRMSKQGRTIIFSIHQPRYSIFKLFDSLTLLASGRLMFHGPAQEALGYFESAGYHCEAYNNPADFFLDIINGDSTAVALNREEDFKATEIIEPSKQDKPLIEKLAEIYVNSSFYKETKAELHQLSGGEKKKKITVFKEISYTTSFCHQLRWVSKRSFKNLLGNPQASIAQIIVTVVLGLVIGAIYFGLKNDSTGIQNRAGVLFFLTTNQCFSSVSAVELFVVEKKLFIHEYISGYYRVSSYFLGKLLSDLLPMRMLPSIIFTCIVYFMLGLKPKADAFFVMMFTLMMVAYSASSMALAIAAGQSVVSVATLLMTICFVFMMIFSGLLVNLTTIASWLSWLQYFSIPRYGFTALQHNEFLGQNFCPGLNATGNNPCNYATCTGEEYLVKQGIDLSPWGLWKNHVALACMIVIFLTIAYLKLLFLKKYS
Summary of the method: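 MTT readout in S1-M1-80 colon cancer cells (mitoxantrone-selected, held in 80 μM mitoxantrone, then drug-free 7 days before assay). Cells were seeded at 5000/well for 24 h, then given increasing mitoxantrone or topotecan with DMSO or non-toxic modulator for 72 h at 37 °C. IC50 came from fitted dose-response curves (at least three independent experiments). Fold-reversal = IC50 without modulator ÷ IC50 with modulator.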

HEK293 [3] = assay: Cytotoxicity against HEK293 cells overexpressing human ABCG2 after 72 hrs by CCK8 assay; assay type: ADME, cell-based; conditions: HEK293, 72 h
Summary of the method: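 Cells seeded at 5000/well, allowed 24 h, then exposed to a concentration series for 72 h at 37 °C in DMSO vehicle (up to 0.5% v/v). HEK293 lines were read with CCK-8 and cancer lines with MTT. IC50 was taken from fitted dose-response curves over at least three independent experiments. Lines were kept drug-free for 7 days before assay.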

S1-M1-80 [4] = assay: Potentiation of topotecan-induced apoptosis in human S1-M1-80 cells harboring ABCG2 (unknown origin) assessed as viable cells at 10 uM incubated for 48 hrs by annexin V/propidium iodide staining based flow cytometry (reference value: 90.6%); assay type: functional; conditions: S1-M1-80, 48 h, read-out: Activity
ABCG2 = target: T2, ABCG2 (Homo sapiens, UniProt Q9UNQ0); assay: Modulation of ABCG2 (unknown origin) expressed in High Five insect cell vesicle membrane assessed as maximal stimulation of ATPase activity after 20 mins by colorimetric assay relative to baseline; conditions: membrane vesicles of High Five insect cells expressing ABCG2, read-out: Activity
T2 sequence (Q9UNQ0 whole entry): T1 sequence (Q9UNQ0 whole entry)
Summary of the method: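 Membrane vesicles from ABCG2-expressing High Five cells were incubated with LCA (0–390 μM) at 37 °C for 20 min in 50 mM MES-Tris pH 6.8 with ouabain, DTT, NaN3, EGTA and KCl, ±0.3 mM vanadate. Liberated Pi was read by molybdate/ascorbate colorimetry at 880 nm. Vi-sensitive activity = activity minus activity with vanadate; mean ± SD of three experiments.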

HEK293 [5] = assay: Effect on Colchicine-induced cytotoxicity against HEK293 cells assessed as fold change in colchicine IC50 at 2 uM after 72 hrs by CCK8 assay relative to colchicine IC50; assay type: cell-based; conditions: human, hek293, 72 h
Summary of the method: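 Reversal assay in parental pcDNA-HEK293 and transfected HEK293 lines (ABCB1 for colchicine, ABCC1 for etoposide, ABCG2 for mitoxantrone/topotecan). Substrate drug series was given with or without nontoxic modulator (0.5, 1.0, 2.0 or 3.0 μM) for 72 h, with a CCK-8 read-out. Fold-reversal is substrate IC50 without modulator divided by IC50 with modulator. Three independent experiments.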

S1-M1-80 [6] = assay: Potentiation of topotecan-induced apoptosis in human S1-M1-80 cells harboring ABCG2 (unknown origin) assessed as late apoptotic cells at 10 uM incubated for 48 hrs by annexin V/propidium iodide staining based flow cytometry (reference value: 6%); assay type: functional
S1-M1-80 [7] = assay: Potentiation of topotecan-induced apoptosis in human S1-M1-80 cells harboring ABCG2 (unknown origin) assessed as necrotic cells at 10 uM incubated for 48 hrs by annexin V/propidium iodide staining based flow cytometry (reference value: 0.4%); assay type: functional
[8] = target: T1, Broad substrate specificity ATP-binding cassette transporter ABCG2; assay: Modulation of human ABCG2 expressed in HEK293/R482 cells assessed as increase in intracellular pheophorbide A accumulation at 20 uM incubated for 1 hr by FACScan flow cytometry; assay type: cell-based
Summary of the method: (§2)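 Cells held drug-free 7 days. 3 × 10^5 cells were suspended in IMDM with 5% FCS and loaded with pheophorbide A (ex 395/em 670 nm) for 1 h, with or without LCA (20 μM for single-concentration accumulation) or Ko143 3 μM as reference. Read immediately by flow cytometry. Efflux inhibition was run over a concentration range; mean ± SD of three experiments.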

LS180 = assay: Upregulation of ABCG2 mRNA expression in human LS180 cells at 1 uM by […] relative to control; assay type: functional
[9] = target: T1, Broad substrate specificity ATP-binding cassette transporter ABCG2; assay: Inhibition of human ABCG2-mediated pheophorbide A efflux in HEK293/R482 cells incubated for 1 hr by FACScan flow cytometry; assay type: cell-based; summary of the method: as §2
[10] = target: T1, Broad substrate specificity ATP-binding cassette transporter ABCG2; assay: Reversal of human ABCG2-mediated multidrug resistance in HEK293/R482 cells assessed as fold-change in topotecan IC50 at 0.5 uM after 72 hrs by CCK8 relative to topotecan IC50; assay type: cell-based; summary of the method: as §1
S1 = assay: Induction of apoptosis in human S1 cells assessed as early apoptotic cells at 10 uM incubated for 48 hrs in presence of topotecan by annexin V/propidium iodide staining based flow cytometry (reference value: 2%); assay type: functional
Summary of the method: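 S1 cells were exposed for 48 h to DMSO, 10 μM compound, 5 μM topotecan, or 5 μM topotecan plus 10 μM compound. They were then stained with 1.25 μg/mL annexin V–FITC and 0.1 mg/mL PI for 15 min at room temperature. 10000 cells per sample were analysed by flow cytometry; three independent experiments.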

NCI-H460 = assay: Induction of pheophorbide A accumulation in human H460 cells at 20 uM incubated for 1 hr by FACScan flow cytometry; assay type: functional, cell-based; summary of the method: as §2

Multidrug resistance-associated protein 1, sequence (P33527 whole entry): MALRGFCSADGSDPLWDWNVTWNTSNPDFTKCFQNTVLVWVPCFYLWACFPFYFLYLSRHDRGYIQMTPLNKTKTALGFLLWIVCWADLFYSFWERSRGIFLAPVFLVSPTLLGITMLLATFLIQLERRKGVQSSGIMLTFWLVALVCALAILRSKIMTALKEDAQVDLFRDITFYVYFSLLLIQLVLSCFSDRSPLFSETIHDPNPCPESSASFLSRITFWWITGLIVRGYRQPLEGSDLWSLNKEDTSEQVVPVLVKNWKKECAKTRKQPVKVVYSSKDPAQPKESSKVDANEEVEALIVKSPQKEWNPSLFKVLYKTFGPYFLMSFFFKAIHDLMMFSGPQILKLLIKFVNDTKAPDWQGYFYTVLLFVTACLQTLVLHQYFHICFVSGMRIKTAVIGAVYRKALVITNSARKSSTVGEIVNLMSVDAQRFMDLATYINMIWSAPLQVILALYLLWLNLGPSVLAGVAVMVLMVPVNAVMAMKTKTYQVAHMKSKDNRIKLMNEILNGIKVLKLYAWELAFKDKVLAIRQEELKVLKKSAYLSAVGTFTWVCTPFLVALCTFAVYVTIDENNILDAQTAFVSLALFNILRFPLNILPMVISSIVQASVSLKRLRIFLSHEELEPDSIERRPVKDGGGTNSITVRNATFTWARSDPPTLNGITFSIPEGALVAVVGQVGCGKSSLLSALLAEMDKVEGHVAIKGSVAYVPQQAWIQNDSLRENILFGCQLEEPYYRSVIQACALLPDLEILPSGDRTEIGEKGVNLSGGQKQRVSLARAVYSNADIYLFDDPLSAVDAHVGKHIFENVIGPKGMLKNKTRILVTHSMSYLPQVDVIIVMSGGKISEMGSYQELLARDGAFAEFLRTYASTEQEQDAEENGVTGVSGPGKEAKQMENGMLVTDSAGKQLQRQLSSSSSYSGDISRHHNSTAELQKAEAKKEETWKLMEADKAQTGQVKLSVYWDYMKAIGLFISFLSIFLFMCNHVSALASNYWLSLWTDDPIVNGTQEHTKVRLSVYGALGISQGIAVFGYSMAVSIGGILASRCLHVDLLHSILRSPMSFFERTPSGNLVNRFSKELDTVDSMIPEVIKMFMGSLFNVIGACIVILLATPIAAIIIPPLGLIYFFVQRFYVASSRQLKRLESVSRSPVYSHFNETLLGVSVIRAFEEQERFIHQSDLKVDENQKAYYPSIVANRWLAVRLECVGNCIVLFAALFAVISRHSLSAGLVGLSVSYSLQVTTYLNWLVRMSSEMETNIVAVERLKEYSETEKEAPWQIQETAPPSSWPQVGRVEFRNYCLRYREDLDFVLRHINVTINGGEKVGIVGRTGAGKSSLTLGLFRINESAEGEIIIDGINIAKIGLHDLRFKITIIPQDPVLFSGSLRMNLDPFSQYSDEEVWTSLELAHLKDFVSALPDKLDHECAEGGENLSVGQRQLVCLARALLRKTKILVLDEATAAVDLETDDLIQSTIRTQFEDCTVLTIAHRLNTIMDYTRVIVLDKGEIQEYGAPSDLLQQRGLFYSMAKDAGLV

fold change (FC) [1]: 1.3
fold change (FC) [2]: 32.7
Emax at 20 min (ABCG2): 150%
Activity [8]: Active
inhibition (INH) [9]: Dose-dependent effect
fold change (FC) [10]: 2.2
Structure (SMILES): C=CC(C)(C)c1cc(/C=C/C(=O)c2ccc(O)cc2)c(OC)cc1O [LICOAGROCHACONE A]
IC50 (HEK293 [3]): 10 to 50 µM
viability at 10 µM (S1-M1-80 [4]): 67.8%
fold change (FC) (HEK293 [5]): 0.9
Activity (S1-M1-80 [6]): 22.5%
Activity (S1-M1-80 [7]): 0.8%
fold change (FC) (LS180): 2 - 6
Activity (S1): 30.3%
Activity (NCI-H460): inactive
